ChEMBL document CHEMBL2434823, “Design, synthesis and biological activities of some 7-aminocephalosporanic acid derivatives” (Eur J Med Chem, 2013)
The source made the active and inactive calls. No cut-off for these calls is given here.

Columns and labels:
Bacillus cereus [1] = assay: Antimicrobial activity against Bacillus cereus 702 Roma at 10 ug; assay type: functional; settings: read-out: IZ
Enterococcus faecalis [2] = assay: Antimicrobial activity against Enterococcus faecalis ATCC 29212 at 10 ug; assay type: functional; settings: read-out: IZ
Staphylococcus aureus [3] = assay: Antimicrobial activity against Staphylococcus aureus ATCC 25923 at 10 ug; assay type: functional; settings: read-out: IZ
Pseudomonas aeruginosa [4] = assay: Antimicrobial activity against Pseudomonas aeruginosa ATCC 43288 at 10 ug; assay type: functional; settings: read-out: IZ
[5] = system: Yersinia pseudotuberculosis; assay: Antimicrobial activity against Yersinia pseudotuberculosis ATCC 911 at 10 ug; assay type: functional; settings: read-out: IZ
Summary of the method: (§1)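 Compounds were dissolved in […] as 20.000 µg/mL stocks. Ampicillin (10 µg) was the reference antibacterial, and DMSO diluted 1:10 was the solvent control.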

Escherichia coli = assay: Antimicrobial activity against Escherichia coli ATCC 25922 at 10 ug; assay type: functional; settings: read-out: IZ; summary of the method: as §1
Urease = Urease (Canavalia ensiformis, UniProt P07374); assay: Inhibition of jack bean urease using urea as substrate assessed as ammonia production after 15 mins
Chain of Urease (P07374 whole entry): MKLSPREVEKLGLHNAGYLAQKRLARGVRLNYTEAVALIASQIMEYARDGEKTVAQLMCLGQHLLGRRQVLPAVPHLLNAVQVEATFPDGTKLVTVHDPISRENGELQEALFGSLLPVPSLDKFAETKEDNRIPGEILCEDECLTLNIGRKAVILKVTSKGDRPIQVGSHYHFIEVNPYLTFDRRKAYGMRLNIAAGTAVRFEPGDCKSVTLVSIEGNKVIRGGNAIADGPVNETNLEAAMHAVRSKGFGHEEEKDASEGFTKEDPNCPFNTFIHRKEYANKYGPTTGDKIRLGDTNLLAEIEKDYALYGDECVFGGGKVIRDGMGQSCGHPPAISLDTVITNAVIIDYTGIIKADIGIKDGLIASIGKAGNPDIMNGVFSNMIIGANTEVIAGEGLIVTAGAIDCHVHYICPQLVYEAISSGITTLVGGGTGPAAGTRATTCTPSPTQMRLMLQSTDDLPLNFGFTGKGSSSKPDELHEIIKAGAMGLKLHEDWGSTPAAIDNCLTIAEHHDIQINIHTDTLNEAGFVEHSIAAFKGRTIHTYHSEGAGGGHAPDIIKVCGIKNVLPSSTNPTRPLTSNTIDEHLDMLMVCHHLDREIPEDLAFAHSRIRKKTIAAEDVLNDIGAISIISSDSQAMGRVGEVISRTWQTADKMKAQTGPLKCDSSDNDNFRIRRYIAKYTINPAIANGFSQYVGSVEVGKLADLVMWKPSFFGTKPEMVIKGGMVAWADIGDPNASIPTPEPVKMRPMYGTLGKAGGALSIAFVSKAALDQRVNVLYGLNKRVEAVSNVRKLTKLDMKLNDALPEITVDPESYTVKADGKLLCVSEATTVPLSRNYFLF
Summary of the method: (§2)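 Jack bean urease in pH 8.2 buffer (100 mM urea, 0.01 M K2HPO4, 1 mM EDTA, 0.01 M LiCl) was incubated with compound for 15 min at room temperature. Ammonia was measured by the indophenol method (phenol/nitroprusside, then NaOH/NaOCl) at A625 after 20 min. Inhibition % = 100 − (OD test/OD control)×100. […] Thiourea was the standard.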

[6] = biological target: Urease (Canavalia ensiformis) (UniProt P07374); assay: Inhibition of jack bean urease using urea as substrate assessed as ammonia production at 250 ug/ml after 15 mins relative to control; summary of the method: as §2
Chain of Urease (Canavalia ensiformis) (P07374 whole entry, looked up): as the sequence (P07374 whole entry) above

[7] = biological target: Urease (Canavalia ensiformis) (UniProt P07374); assay: Inhibition of jack bean urease using urea as substrate assessed as ammonia production at 100 ug/ml after 15 mins relative to control
Saccharomyces cerevisiae [8] = assay: Antimicrobial activity against Saccharomyces cerevisiae RSKK 251; assay type: functional
[9] = system: Mycolicibacterium smegmatis; assay: Antimicrobial activity against Mycobacterium smegmatis ATCC 607; assay type: functional
Candida albicans [10] = assay: Antimicrobial activity against Candida albicans ATCC 60193; assay type: functional
Enterococcus faecalis [11] = assay: Antimicrobial activity against Enterococcus faecalis ATCC 29212; assay type: functional
Summary of the method: (§3)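 Compound stocks were 20.000 µg/mL in hexane. DMSO diluted 1:10 served as the solvent control, and ampicillin was the reference drug.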

Bacillus cereus [12] = assay: Antimicrobial activity against Bacillus cereus 702 Roma; assay type: functional; summary of the method: as §3
Staphylococcus aureus [13] = assay: Antimicrobial activity against Staphylococcus aureus ATCC 25923; assay type: functional; summary of the method: as §3
[14] = system: Yersinia pseudotuberculosis; assay: Antimicrobial activity against Yersinia pseudotuberculosis ATCC 911; assay type: functional; summary of the method: as §1
Pseudomonas aeruginosa [15] = assay: Antimicrobial activity against Pseudomonas aeruginosa ATCC 43288; assay type: functional; summary of the method: as §3
[16] = Inhibition of Bacillus cereus metallo beta-lactamase assessed as nitrocefin substrate hydrolysis after 20 mins
Summary of the method: (§4)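 Commercial B. cereus metallo-β-lactamase (1.5 µM solution) was combined with nitrocefin (150 µM solution) and compound in 25 mM PIPES pH 7.0 containing 100 µM ZnSO4. A486 was read continuously for 20 min at 37 °C. Residual activity was taken relative to the no-inhibitor control, in triplicate. Screening used 1 mM final; IC50 came from a concentration series. HgCl2 was the positive control.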

Bacillus cereus [17] = assay: Inhibition of Bacillus cereus metallo beta-lactamase assessed as nitrocefin substrate hydrolysis at 1 mM after 20 mins; summary of the method: as §4
Saccharomyces cerevisiae [18] = assay: Antimicrobial activity against Saccharomyces cerevisiae RSKK 251 at 5 ug; assay type: functional; settings: read-out: IZ
Summary of the method: (§5)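 Compounds were dissolved in […] as 20.000 µg/mL stocks. Fluconazole (5 µg) was the reference antifungal, and DMSO diluted 1:10 was the solvent control.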

Candida albicans [19] = assay: Antimicrobial activity against Candida albicans ATCC 60193 at 5 ug; assay type: functional; settings: read-out: IZ; summary of the method: as §5

SMILES	inhibition zone (IZ) (Saccharomyces cerevisiae [8])	inhibition zone (IZ) [9]	inhibition zone (IZ) (Candida albicans [10]) [mm]	inhibition zone (IZ) (Enterococcus faecalis [11])	inhibition zone (IZ) (Bacillus cereus [12])	inhibition zone (IZ) (Staphylococcus aureus [13]) [mm]	inhibition zone (IZ) [14]	inhibition zone (IZ) (Pseudomonas aeruginosa [15])	IC50 [16] [µM]	inhibition (Bacillus cereus [17]) [%]	other results
CC1(C)S[C@@H]2[C@H](NC(=O)[C@H](N)c3ccccc3)C(=O)N2[C@H]1C(=O)O [AMPICILLIN]	–	–	–	–	–	–	–	–	–	–	zone of inhibition at 10 µg/disc (Bacillus cereus [1]): 15 mm; zone of inhibition at 10 µg/disc (Enterococcus faecalis [2]): 10 mm; zone of inhibition at 10 µg/disc (Staphylococcus aureus [3]): 35 mm; zone of inhibition at 10 µg/disc (Pseudomonas aeruginosa [4]): 18 mm; zone of inhibition at 10 µg/disc [5]: 18 mm; zone of inhibition at 10 µg/disc (Escherichia coli): 10 mm
O=C(Nc1ccccc1)Nc1ccc(S(=O)(=O)Cl)cc1	15 mm	inactive	8	inactive	inactive	6	inactive	inactive	–	–	IC50 (Urease): 388 µM; inhibition [6]: 100%; inhibition [7]: 39.3%
CC(=O)OCC1=C(C(=O)O)N2C(=O)[C@@H](NC(=O)CN3CCN(c4ccc([N+](=O)[O-])cc4F)CC3)[C@H]2SC1	30 mm	22 mm	15	8 mm	10 mm	18	6 mm	inactive	1170	24	–
OC(Cn1cncn1)(Cn1cncn1)c1ccc(F)cc1F [FLUCONAZOLE]	–	–	–	–	–	–	–	–	–	–	zone of inhibition at 5 µg/disc (Saccharomyces cerevisiae [18]): > 25 mm; zone of inhibition at 5 µg/disc (Candida albicans [19]): 25 mm
CC(=O)OCC1=C(C(=O)O)N2C(=O)[C@@H](NS(=O)(=O)c3ccc(/N=c4/sc(-c5ccc(Cl)cc5)cn4Cc4ccccc4)cc3)[C@H]2SC1	inactive	inactive	10	8 mm	inactive	22	8 mm	8 mm	543	64	–
